The results in this text go back to ChEMBL document CHEMBL4014338, “Discovery of Small Molecules as Multi-Toll-like Receptor Agonists with Proinflammatory and Anticancer Activities” (J Med Chem, 2017).

Assay [1] has as its target T1, Toll-like receptor 3 (Homo sapiens, UniProt O15455).
T1 sequence (O15455 whole entry): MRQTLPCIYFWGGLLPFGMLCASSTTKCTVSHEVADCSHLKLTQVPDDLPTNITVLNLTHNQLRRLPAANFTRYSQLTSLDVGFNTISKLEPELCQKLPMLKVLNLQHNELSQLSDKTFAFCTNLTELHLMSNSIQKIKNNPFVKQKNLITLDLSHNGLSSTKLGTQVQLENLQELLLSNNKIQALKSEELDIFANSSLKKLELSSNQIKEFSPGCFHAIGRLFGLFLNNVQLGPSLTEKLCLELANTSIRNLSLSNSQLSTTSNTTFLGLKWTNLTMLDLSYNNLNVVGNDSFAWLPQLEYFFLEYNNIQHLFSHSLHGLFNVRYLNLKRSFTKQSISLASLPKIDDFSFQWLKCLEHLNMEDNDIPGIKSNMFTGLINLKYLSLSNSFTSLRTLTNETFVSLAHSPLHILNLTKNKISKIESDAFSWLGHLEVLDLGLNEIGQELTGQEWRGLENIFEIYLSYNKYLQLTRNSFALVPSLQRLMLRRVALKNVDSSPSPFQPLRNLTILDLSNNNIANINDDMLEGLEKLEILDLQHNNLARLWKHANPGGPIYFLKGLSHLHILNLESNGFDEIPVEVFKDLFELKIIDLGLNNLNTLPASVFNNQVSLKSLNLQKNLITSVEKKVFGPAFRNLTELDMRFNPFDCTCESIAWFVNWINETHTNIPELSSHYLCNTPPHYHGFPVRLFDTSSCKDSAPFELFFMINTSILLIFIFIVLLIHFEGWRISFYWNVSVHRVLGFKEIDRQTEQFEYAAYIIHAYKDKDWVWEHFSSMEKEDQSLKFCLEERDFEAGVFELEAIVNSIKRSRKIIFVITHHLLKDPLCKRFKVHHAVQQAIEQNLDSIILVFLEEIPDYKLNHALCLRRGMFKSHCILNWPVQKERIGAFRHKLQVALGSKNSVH
The assay can be described thus: Agonist activity at human TLR3 expressed in HEK293 cells assessed as induction of NF-kB activation-mediated SEAP production after 24 hrs by HTS assay. It counts as cell-based. In outline: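 Stable HEK293 lines expressing a single hTLR plus a SEAP reporter, grown in DMEM/10% FBS with selective antibiotics. Seeded at 5 × 10^4 cells/well for 24 h at 37 °C, then treated 24 h. Supernatant mixed with QUANTI-Blue, 1 h at 37 °C, OD 620 nm. Cognate agonists: Pam3CSK4 (TLR2), poly I:C (TLR3), LPS (TLR4), FLA-BS (TLR5), R848 (TLR7). EC50 as mean ± SD.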

Assay [2] has as its target T2, Toll-like receptor 3/8/9 (Homo sapiens) (UniProt O15455+Q9NR96+Q9NR97). In words: Agonist activity at TLR3/TLR8/TLR9 in human THP1 cells assessed as increase in TNFalpha production after 24 hrs by ELISA. It counts as cell-based. An outline of the steps:
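THP-1 cells (1.5 × 10^6/well) in RPMI 1640 with 10% FBS, differentiated with PMA (20 nM) for 2 days, then 24 h in fresh medium; nonadherent cells removed. Compound added at indicated concentrations for 24 h. Supernatant TNF-α measured by ELISA. Reference ligands were poly I:C, R848 and CpG ODN2006.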
For orientation: ELISA stands for enzyme-linked immunosorbent assay.

Assay [3] concerns the target T2, Toll-like receptor 3/8/9 (Homo sapiens). The assay can be described thus: Agonist activity at TLR3/TLR8/TLR9 in human THP1 cells assessed as increase in IL-8 mRNA level after 12 hrs by qRT-PCR method. It counts as cell-based. An outline of the steps:
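THP-1 cells (1.5 × 10^6/well) differentiated with PMA (20 nM) for 2 days, then 24 h in fresh RPMI 1640; nonadherent cells removed. Treated with indicated compound concentrations for 12 h, washed with PBS, and mRNA measured by qRT-PCR. Expressed as fold change versus untreated control, poly I:C (5 μg/mL) as reference. Mean ± SD of three independent experiments.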
For orientation: Real-time PCR tracks product formation cycle by cycle.

Assay [4] concerns HMEC. In words: Antiproliferative activity against HMEC after 72 hrs by WST1 assay. It counts as cell-based. As to conditions: Homo sapiens. An outline of the steps:
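Cells seeded at 5 × 10^3/well and left 24 h, then given a concentration series for 24, 48 or 72 h. WST-1 reagent added and incubated at 37 °C for 30 min–2 h until color change; absorbance 450 nm. Growth inhibition = (1 − [sample − background]/[control − background]) × 100. IC50 mean ± SD, three cell preparations.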
(In general: Tetrazolium dyes change colour on reduction, which living cells bring about.)

Assay [5] relates to HeLa. The assay can be described thus: Induction of apoptosis in human HeLa cells at 10 to 40 uM after 24 hrs by Annexin V-FITC/propidium iodide staining based flow cytometry (reference value: 10%). It counts as functional. An outline of the steps:
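HeLa cells seeded at 3 × 10^5/well and attached 24 h, treated 24 h with 10, 20, 30 or 40 μM (DMSO or poly I:C 5 μg/mL as controls). Harvested with EDTA-free trypsin, washed twice in PBS, stained with annexin V-FITC/PI, and analyzed by flow cytometry. Early plus late apoptotic percentages reported as mean ± SD of three experiments.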

Assay [6] has as its system HeLa. The assay can be described thus: Cell cycle arrest in human HeLa cells assessed as accumulation at G2/M phase at 30 uM after 24 hrs by propidium iodide staining based flow cytometry (reference value: 17%). It counts as functional.
Assay [7] concerns HeLa. In words: Cell cycle arrest in human HeLa cells assessed as accumulation at G2/M phase at 40 uM after 24 hrs by propidium iodide staining based flow cytometry (reference value: 17%). It counts as functional.

T2 sequence (Q9NR96 whole entry, looked up, one chain of several): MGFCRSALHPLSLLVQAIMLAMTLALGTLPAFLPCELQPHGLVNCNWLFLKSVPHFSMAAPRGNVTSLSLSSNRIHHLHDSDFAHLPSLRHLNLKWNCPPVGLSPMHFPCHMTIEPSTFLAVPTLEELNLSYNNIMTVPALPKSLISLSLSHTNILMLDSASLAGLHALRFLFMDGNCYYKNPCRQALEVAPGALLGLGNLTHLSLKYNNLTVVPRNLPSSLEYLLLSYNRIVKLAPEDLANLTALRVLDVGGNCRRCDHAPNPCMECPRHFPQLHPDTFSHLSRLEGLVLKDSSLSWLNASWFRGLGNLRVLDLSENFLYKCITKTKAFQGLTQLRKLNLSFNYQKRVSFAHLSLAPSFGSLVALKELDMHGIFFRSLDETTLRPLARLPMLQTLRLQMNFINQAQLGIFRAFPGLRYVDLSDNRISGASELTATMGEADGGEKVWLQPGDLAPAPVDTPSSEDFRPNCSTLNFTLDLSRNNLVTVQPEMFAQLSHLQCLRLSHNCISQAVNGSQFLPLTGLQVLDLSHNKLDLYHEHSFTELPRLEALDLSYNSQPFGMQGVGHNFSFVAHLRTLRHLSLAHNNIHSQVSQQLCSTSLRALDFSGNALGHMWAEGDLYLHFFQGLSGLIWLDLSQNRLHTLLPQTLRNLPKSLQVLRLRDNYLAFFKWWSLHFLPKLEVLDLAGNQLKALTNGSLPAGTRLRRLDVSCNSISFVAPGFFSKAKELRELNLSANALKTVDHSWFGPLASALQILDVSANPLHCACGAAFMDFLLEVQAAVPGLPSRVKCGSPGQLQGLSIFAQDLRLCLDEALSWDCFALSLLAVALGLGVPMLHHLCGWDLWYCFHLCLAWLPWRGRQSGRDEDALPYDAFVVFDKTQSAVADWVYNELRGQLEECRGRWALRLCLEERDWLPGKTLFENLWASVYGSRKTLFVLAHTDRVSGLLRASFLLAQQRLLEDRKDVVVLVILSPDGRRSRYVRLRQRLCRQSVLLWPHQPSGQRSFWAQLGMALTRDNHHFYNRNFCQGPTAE
T2 sequence (Q9NR97 whole entry, looked up, one chain of several): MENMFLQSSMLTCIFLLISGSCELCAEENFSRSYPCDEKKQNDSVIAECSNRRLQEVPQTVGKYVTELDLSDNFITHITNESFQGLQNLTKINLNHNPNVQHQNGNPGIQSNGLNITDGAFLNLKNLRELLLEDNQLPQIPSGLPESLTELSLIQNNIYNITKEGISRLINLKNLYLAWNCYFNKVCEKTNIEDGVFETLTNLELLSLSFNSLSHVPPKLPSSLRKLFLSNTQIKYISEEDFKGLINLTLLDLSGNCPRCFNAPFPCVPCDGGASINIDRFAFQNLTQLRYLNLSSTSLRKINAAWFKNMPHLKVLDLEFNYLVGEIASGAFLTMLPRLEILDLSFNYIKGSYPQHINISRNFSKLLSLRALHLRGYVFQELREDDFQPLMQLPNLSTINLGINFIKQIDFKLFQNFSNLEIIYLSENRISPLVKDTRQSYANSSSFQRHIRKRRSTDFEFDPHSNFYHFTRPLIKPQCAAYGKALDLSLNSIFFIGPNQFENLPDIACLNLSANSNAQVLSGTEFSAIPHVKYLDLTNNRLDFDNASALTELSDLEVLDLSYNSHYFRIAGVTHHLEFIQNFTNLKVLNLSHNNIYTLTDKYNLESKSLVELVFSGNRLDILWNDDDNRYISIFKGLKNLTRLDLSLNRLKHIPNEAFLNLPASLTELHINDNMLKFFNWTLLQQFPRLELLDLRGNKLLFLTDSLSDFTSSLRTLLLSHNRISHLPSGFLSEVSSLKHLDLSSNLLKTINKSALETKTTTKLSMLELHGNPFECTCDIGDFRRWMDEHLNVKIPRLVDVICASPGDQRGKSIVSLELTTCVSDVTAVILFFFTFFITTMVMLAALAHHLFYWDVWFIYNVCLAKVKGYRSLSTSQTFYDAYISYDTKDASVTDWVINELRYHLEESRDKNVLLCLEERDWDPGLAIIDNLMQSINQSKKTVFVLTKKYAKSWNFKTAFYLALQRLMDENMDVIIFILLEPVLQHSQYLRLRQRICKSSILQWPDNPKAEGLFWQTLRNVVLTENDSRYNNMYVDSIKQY

As a reminder, the EC50 is the concentration giving half of the maximal effect. One may read the IC50 as the concentration that inhibits the measured activity by half. High values mean weaker potency in that assay, low ones greater potency in that assay. Turning to `O=[N+]([O-])c1ccc(COc2cc3c(cc2OCc2ccc([N+](=O)[O-])cc2)OC2(C=C3)CCOCC2)cc1`, in assay [1], the EC50 was found to be 4.8 µM. Further, the Activity entry is “Dose-dependent effect” in assay [2]; “Dose-dependent effect” in assay [3]; 17% in assay [5]; 20% in assay [6]; 19% in assay [7]. The same molecule registered an IC50 in assay [4] of 79.5 µM.
